Reference: ChEMBL document CHEMBL2321654, “Design, modification and 3D QSAR studies of novel naphthalin-containing pyrazoline derivatives with/without thiourea skeleton as anticancer agents” (Bioorg Med Chem, 2013)
Activity calls are given as the source filed them. No cut-off for these calls is given here.

Columns and labels:
MCF7 = experiment: Antiproliferative activity against human MCF7 cells after 24 hrs by MTT assay; type: functional; details: MCF7, 24 h
Procedure, shortened: (§1)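 MCF-7 and A549 cells grown in DMEM/10% FBS, 5% CO2, 37 °C; seeded at 1000 cells/well and left 24 h to reattach. Compound stocks 20 mM in DMSO, diluted in medium; 3-fold serial dilutions gave final […]. Exposure 24 h at 37 °C, then MTT read-out at 590 nm. GI50 calculated from absorbance.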

[1] = molecular target: Receptor tyrosine-protein kinase erbB-2 (Homo sapiens, UniProt P04626); experiment: Inhibition of human recombinant HER-2 cytoplasmic domain (676 to 1245) autophosphorylation after 1 hr
Procedure, shortened: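 His6-tagged HER-2 expressed in Sf-9 cells (3-day infection), purified by Ni-NTA at 4 °C. Enzyme (12.5 ng) preincubated with compound 10 min at room temperature, then 0.1 mM ATP-50 mM MgCl2 with MnCl2, Na3VO4 and DTT buffer added for 1 h. Autophosphorylation read by europium anti-phosphotyrosine DELFIA time-resolved fluorescence (ex 340/em 615 nm). Controls with and without ATP-MgCl2; triplicate.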

A549 = experiment: Antiproliferative activity against human A549 cells after 24 hrs by MTT assay; type: functional; details: A549, 24 h; procedure, shortened: as §1
[2] = molecular target: T1, Epidermal growth factor receptor (Homo sapiens, UniProt P00533); experiment: Inhibition of recombinant EGFR cytoplasmic domain (645 to 1186) (unknown origin) autophosphorylation after 1 hr
Focal adhesion kinase 1 = Focal adhesion kinase 1 (Homo sapiens, UniProt Q05397); experiment: Inhibition of human-recombinant full-length FAK after 4 hrs by kinase-Glo-luminescence assay
Procedure, shortened: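 Full-length recombinant human FAK incubated with ATP and substrate in kinase buffer, with or without compound, for 4 h at room temperature. Final drug concentrations 100, 30, 10 and 3 µg/mL. Remaining ATP measured by Kinase-Glo luminescence.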

[3] = molecular target: Receptor tyrosine-protein kinase erbB-3 (Homo sapiens, UniProt P21860); experiment: Inhibition of human recombinant HER-3 cytoplasmic domain (665 to 1339) autophosphorylation after 1 hr
Procedure, shortened: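 HER-3 cytoplasmic domain (aa 665–1339) from 1.8 Kb human cDNA. Assayed by the same DELFIA autophosphorylation procedure as EGFR/HER-2: compound preincubated with enzyme, ATP-MgCl2 for 1 h, europium anti-phosphotyrosine time-resolved fluorescence read-out.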

[4] = molecular target: Vascular endothelial growth factor receptor 2 (Homo sapiens, UniProt P35968); experiment: Inhibition of VEGFR-2 (unknown origin) using gastrin as substrate after 1 hr by fluorescence assay
Procedure, shortened: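 Phosphorylated or nonphosphorylated VEGFR-2 kinase domain, 5 nM, incubated with compound (10-point titration, 4 to 0.1 µM) and 1 µM gastrin substrate in Tris-HCl pH 7.5 with MgCl2, NaCl, EGTA, DTT, orthovanadate and BSA, 30 min at 25 °C. ATP then added to 11.8 µM final for 60 min at room temperature. Eu-anti-phosphotyrosine time-resolved fluorescence read at 665 nm; triplicate.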

[5] = molecular target: T1, Epidermal growth factor receptor; details: A549, 0.02 to 0.32 uM
[6] = molecular target: T1, Epidermal growth factor receptor; details: A549, 0.02 to 0.32 uM; remark: listed apart in the source

Chain of Receptor tyrosine-protein kinase erbB-2 (P04626 whole entry, the tested form may be a part): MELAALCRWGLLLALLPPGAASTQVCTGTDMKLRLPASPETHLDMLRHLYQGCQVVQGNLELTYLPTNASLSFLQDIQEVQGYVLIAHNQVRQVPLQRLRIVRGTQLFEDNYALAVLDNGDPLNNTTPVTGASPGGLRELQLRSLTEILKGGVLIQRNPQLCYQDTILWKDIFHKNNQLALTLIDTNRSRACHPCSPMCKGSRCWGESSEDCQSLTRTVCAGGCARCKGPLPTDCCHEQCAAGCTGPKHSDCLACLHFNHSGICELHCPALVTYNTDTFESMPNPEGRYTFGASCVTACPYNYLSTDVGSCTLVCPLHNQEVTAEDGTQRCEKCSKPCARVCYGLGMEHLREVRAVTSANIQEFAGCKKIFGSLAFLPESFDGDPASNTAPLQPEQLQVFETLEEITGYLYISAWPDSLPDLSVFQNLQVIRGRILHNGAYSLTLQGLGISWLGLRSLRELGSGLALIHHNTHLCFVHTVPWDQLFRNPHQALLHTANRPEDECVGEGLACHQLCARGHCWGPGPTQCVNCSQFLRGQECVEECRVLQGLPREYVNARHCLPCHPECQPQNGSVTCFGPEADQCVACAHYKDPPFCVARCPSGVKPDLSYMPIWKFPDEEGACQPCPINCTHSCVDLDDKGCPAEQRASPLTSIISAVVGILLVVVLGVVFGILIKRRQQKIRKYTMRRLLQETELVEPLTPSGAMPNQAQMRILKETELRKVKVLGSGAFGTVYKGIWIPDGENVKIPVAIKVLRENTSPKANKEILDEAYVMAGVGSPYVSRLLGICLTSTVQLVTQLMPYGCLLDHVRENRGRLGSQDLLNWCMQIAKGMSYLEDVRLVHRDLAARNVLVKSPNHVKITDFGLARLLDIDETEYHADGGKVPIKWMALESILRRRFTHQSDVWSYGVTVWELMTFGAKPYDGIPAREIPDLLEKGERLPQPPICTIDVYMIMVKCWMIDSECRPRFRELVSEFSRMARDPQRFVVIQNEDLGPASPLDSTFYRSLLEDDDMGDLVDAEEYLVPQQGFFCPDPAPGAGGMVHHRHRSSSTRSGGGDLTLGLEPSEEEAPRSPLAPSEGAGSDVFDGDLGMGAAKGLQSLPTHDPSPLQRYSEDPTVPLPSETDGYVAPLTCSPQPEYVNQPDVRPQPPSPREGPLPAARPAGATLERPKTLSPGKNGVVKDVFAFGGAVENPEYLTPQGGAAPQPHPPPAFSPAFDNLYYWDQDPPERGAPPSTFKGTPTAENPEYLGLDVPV
Chain of Receptor tyrosine-protein kinase erbB-3 (P21860 whole entry, the tested form may be a part): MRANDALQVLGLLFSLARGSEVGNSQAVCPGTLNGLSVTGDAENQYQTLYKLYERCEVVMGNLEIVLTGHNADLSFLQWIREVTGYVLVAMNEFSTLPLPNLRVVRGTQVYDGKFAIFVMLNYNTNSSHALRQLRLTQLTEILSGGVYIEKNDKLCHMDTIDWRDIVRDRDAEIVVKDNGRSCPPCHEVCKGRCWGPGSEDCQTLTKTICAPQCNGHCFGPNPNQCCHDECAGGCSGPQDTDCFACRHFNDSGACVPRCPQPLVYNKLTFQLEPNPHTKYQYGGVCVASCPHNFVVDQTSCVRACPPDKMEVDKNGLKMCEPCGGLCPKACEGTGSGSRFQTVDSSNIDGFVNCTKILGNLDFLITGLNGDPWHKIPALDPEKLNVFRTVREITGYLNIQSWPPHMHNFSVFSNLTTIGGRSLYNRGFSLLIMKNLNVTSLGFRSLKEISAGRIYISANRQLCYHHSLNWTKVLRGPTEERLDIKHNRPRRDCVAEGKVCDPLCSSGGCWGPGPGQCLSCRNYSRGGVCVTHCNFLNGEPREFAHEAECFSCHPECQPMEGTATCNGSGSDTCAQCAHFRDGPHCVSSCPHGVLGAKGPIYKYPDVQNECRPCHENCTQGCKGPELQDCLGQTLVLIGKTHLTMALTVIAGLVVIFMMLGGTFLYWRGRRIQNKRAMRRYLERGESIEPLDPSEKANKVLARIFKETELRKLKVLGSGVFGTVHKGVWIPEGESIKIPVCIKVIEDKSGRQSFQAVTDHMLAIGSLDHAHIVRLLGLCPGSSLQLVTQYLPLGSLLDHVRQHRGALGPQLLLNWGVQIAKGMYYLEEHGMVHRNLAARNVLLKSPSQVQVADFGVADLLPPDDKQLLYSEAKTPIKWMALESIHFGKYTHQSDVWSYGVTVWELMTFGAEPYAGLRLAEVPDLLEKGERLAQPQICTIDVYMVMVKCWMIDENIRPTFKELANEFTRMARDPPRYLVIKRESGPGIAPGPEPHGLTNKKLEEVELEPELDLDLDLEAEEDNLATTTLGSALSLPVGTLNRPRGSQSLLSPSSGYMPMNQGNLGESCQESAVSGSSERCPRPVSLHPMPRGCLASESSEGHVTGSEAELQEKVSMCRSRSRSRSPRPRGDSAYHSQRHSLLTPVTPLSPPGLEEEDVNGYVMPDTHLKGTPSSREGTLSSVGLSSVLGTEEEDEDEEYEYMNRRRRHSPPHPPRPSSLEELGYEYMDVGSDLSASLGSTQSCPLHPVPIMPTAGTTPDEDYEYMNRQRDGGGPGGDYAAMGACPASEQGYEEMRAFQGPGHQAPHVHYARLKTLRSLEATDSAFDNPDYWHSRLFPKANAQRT
T1 sequence (P00533 whole entry, the tested form may be a part): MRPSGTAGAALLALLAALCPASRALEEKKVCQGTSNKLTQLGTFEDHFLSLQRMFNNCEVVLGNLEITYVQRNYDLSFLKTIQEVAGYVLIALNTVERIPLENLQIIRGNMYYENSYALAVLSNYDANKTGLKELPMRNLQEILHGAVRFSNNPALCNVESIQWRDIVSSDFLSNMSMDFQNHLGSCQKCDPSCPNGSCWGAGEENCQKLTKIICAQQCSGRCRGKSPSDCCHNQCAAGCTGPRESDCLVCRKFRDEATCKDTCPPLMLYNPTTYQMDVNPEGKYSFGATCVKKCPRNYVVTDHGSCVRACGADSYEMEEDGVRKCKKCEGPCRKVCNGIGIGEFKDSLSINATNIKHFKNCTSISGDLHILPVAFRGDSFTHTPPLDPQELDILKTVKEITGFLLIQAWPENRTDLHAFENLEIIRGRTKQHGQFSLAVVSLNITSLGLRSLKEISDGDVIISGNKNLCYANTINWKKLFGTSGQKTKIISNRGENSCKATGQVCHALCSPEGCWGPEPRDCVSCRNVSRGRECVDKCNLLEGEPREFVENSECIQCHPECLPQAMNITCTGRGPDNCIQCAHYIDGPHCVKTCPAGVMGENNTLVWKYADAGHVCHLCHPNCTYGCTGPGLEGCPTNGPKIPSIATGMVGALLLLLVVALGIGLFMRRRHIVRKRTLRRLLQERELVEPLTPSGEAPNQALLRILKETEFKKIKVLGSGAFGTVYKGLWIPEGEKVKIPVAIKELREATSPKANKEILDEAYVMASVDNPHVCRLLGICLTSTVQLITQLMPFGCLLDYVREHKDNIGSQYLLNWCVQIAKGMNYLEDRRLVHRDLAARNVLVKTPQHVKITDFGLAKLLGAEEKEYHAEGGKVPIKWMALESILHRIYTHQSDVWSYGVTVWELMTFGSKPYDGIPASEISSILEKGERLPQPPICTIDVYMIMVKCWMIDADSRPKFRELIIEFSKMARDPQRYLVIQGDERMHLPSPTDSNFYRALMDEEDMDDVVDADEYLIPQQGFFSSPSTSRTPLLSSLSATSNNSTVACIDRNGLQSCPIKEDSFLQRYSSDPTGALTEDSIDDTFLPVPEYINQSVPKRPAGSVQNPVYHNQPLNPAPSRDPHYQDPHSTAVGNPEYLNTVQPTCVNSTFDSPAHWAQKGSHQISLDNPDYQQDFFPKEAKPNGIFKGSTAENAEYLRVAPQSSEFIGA
Chain of Focal adhesion kinase 1 (Q05397 whole entry): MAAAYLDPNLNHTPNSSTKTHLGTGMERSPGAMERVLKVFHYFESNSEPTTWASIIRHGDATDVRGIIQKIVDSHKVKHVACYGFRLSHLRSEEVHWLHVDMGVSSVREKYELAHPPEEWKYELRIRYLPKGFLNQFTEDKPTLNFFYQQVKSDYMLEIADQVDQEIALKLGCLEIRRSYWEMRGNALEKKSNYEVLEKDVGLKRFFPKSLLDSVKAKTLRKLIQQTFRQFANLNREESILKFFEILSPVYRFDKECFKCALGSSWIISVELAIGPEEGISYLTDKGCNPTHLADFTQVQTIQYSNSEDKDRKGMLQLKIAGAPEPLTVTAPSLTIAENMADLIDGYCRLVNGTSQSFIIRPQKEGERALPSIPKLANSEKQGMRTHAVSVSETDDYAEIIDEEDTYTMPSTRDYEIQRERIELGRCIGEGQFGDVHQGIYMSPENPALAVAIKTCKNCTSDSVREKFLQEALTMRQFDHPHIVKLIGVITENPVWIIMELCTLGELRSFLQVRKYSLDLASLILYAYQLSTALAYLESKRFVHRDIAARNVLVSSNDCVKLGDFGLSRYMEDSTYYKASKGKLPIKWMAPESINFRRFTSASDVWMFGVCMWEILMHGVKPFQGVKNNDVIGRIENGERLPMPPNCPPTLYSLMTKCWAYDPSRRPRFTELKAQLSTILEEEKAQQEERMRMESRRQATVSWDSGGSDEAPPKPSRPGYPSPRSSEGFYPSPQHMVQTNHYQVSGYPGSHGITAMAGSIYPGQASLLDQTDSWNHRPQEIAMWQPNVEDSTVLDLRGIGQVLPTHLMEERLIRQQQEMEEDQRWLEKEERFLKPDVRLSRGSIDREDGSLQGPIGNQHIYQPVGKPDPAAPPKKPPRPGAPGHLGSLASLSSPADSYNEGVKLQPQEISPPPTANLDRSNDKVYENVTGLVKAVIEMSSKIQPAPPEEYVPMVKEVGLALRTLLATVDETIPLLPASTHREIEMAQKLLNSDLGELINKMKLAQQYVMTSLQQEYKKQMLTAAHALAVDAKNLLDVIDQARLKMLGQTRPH

Row | Structure (SMILES) | GI50 (MCF7) | IC50 [1] | GI50 (A549) | IC50 [2] | IC50 (Focal adhesion kinase 1) | IC50 [3] | IC50 [4] | inhibition [5] | inhibition [6]
1 | NC(=S)N1N=C(c2ccc(Br)cc2)CC1c1cccc2ccccc12 (configuration not stated) | > 50000 nM | 9150 nM | 49100 nM | 5680 nM |  |  |  |  | 
2 | COc1ccc(C2=NN(c3ccccc3)C(c3ccc4ccccc4c3)C2)cc1 (configuration not stated) | 550 nM | 1450 nM | 160 nM |  |  |  |  |  | 
3 | NC(=S)N1N=C(c2ccccc2)CC1c1ccc2ccccc2c1 (configuration not stated) | 13800 nM | 5690 nM | 3210 nM | 3010 nM |  |  |  |  | 
4 | Cc1ccc(C2=NN(C(N)=S)C(c3ccc4ccccc4c3)C2)cc1 (configuration not stated) | 390 nM | 1040 nM | 270 nM | 520 nM | 28700 nM | 63200 nM | 2100 nM |  | 
5 | Clc1ccc(C2=NN(c3ccccc3)C(c3cccc4ccccc34)C2)cc1 (configuration not stated) | 1820 nM | 3070 nM | 330 nM | 680 nM |  |  |  |  | 
6 | COc1ccc(C2CC(c3ccc(C)c(C)c3)=NN2C(N)=S)cc1 (configuration not stated) | 3790 nM | 2770 nM | 340 nM |  |  |  |  |  | 
7 | Brc1ccc(C2=NN(c3ccccc3)C(c3ccc4ccccc4c3)C2)cc1 (configuration not stated) | 480 nM | 1280 nM | 360 nM | 710 nM |  |  |  |  | 
8 | NC(=S)N1N=C(c2ccc(Cl)c(Cl)c2)CC1c1ccc(O)cc1 (configuration not stated) | 27600 nM | 6580 nM | 33500 nM |  |  |  |  |  | 
9 | Cc1ccc(C2=NN(C(N)=S)C(c3cccc4ccccc34)C2)cc1 (configuration not stated) | 29100 nM | 6680 nM | 1210 nM | 2060 nM |  |  |  |  | 
10 | NC(=S)N1N=C(c2ccc(Br)cc2)CC1c1ccc2ccccc2c1 (configuration not stated) | 440 nM | 1210 nM | 230 nM | 350 nM |  |  |  |  | 
11 | Cc1ccc(C2=NN(c3ccccc3)C(c3ccc4ccccc4c3)C2)cc1 (configuration not stated) | 390 nM | 1130 nM | 130 nM | 60 nM | 11500 nM | 45300 nM | 1560 nM |  | 
12 | C#Cc1cccc(Nc2ncnc3cc(OCCOC)c(OCCOC)cc23)c1 [ERLOTINIB] | 80 nM |  | 30 nM |  |  |  |  |  | 
13 | COc1ccc(C2=NN(C(N)=S)C(c3ccc4ccccc4c3)C2)cc1 (configuration not stated) | 2120 nM | 3280 nM | 460 nM | 1040 nM |  |  |  |  | 
14 | NC(=S)N1N=C(c2ccc(Cl)c(Cl)c2)CC1c1cccc2ccccc12 (configuration not stated) | 33100 nM | 6840 nM | 180 nM | 210 nM |  |  |  |  | 
15 | NC(=S)N1N=C(c2ccc(Cl)cc2)CC1c1ccc2ccccc2c1 (configuration not stated) | 3310 nM | 3870 nM | 260 nM |  |  |  |  |  | 
16 | NC(=S)N1N=C(c2ccccc2)CC1c1cccc2ccccc12 (configuration not stated) | 44500 nM | 7240 nM | 1440 nM | 2230 nM |  |  |  |  | 

Row | Structure (SMILES) | GI50 (MCF7) | IC50 [1] | GI50 (A549) | IC50 [2] | IC50 (Focal adhesion kinase 1) | IC50 [3] | IC50 [4] | inhibition [5] | inhibition [6]
17 | NC(=S)N1N=C(c2ccc(F)cc2)CC1c1ccc2ccccc2c1 (configuration not stated) | 880 nM | 1750 nM | 4180 nM | 3280 nM |  |  |  |  | 
18 | COc1ccc(C2=NN(c3ccccc3)C(c3cccc4ccccc34)C2)cc1 (configuration not stated) | 1710 nM | 3010 nM | 160 nM | 100 nM | 10300 nM | 40200 nM | 3400 nM |  | 
19 | COc1ccc(C2=NN(C(N)=S)C(c3cccc4ccccc34)C2)cc1 (configuration not stated) | 4180 nM | 4180 nM | 170 nM | 160 nM | 13600 nM | 55600 nM | 4100 nM |  | 
20 | Brc1ccc(C2=NN(c3ccccc3)C(c3cccc4ccccc34)C2)cc1 (configuration not stated) | 1030 nM | 2320 nM | 250 nM | 490 nM |  |  |  |  | 
21 | NC(=S)N1N=C(c2ccc(F)cc2)CC1c1cccc2ccccc12 (configuration not stated) | > 50000 nM | 10600 nM | > 50000 nM | 8250 nM |  |  |  |  | 
22 | Cc1ccc(C2=NN(c3ccccc3)C(c3cccc4ccccc34)C2)cc1 (configuration not stated) | 740 nM | 1910 nM | 190 nM | 200 nM |  |  |  |  | 
23 | Clc1ccc(C2=NN(c3ccccc3)C(c3ccc4ccccc4c3)C2)cc1Cl (configuration not stated) | 390 nM | 1020 nM | 110 nM | 50 nM | 6200 nM | 35900 nM | 1830 nM | Active | Active
24 | Clc1ccc(C2=NN(c3ccccc3)C(c3ccc4ccccc4c3)C2)cc1 (configuration not stated) | 530 nM | 1460 nM | 160 nM | 110 nM |  |  |  |  | 
25 | c1ccc(C2=NN(c3ccccc3)C(c3cccc4ccccc34)C2)cc1 (configuration not stated) | 3290 nM | 3830 nM | 1980 nM | 2520 nM |  |  |  |  | 
26 | Clc1ccc(C2=NN(c3ccccc3)C(c3cccc4ccccc34)C2)cc1Cl (configuration not stated) | 810 nM | 1980 nM | 200 nM | 140 nM |  |  |  |  | 
27 | Fc1ccc(C2=NN(c3ccccc3)C(c3ccc4ccccc4c3)C2)cc1 (configuration not stated) | 850 nM | 2010 nM | 230 nM | 300 nM |  |  |  |  | 
28 | NC(=S)N1N=C(c2ccc(Cl)cc2)CC1c1cccc2ccccc12 (configuration not stated) | 11200 nM | 5460 nM | 380 nM |  |  |  |  |  | 
29 | NC(=S)N1N=C(c2ccc(Cl)c(Cl)c2)CC1c1ccc2ccccc2c1 (configuration not stated) | 350 nM | 880 nM | 310 nM | 660 nM | 9900 nM | 51700 nM | 3200 nM |  | 
30 | Fc1ccc(C2=NN(c3ccccc3)C(c3cccc4ccccc34)C2)cc1 (configuration not stated) | 2680 nM | 3590 nM | 490 nM | 1070 nM |  |  |  |  | 
31 | c1ccc(C2=NN(c3ccccc3)C(c3ccc4ccccc4c3)C2)cc1 (configuration not stated) | 730 nM | 1890 nM | 220 nM | 240 nM |  |  |  |  | 
